In ChEMBL document CHEMBL1165845, “Synthesis and biological evaluation of analogues of a novel inhibitor of beta-amyloid secretion” (J Med Chem, 2010):
The source made the active and inactive calls. The calls are words filed in the database; no cut-off is given here.

test system: H4; experiment: Induction of alpha-secretase-mediated amyloid beta lowering activity in human H4 cells expressing wild type betaAPP695 at 1 uM after 24 hrs by ELISA; type: cell-based; settings: not given
Method in brief: (§1)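 Serum-starved H4βAPP695wt cells are treated for 24 h with drug in DMSO (0.02% DMSO vehicle control). Total Aβ in conditioned medium is measured by sandwich ELISA with 6E10 capture and 4G8 detection, normalized to lysate protein by BCA. Cytotoxicity is read as total cell protein. Quadruplicate wells in 1-4 independent experiments give the % decrease versus vehicle.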

Structure (SMILES)	Activity
O=C(NCCSCc1cccc(Cl)c1)c1c(Cl)cccc1Cl	Active

test system: H4; experiment: Cytotoxicity against human H4 cells expressing wild type betaAPP695 at 10 uM after 24 hrs by methylene blue staining; type: cell-based; settings: h4, 24 h
Method in brief: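 Primary screen in H4βAPP695wt cells: drugs are delivered by the hanging drop method at an estimated 10-25 μM, and conditioned medium is collected at 24 h. Cytotoxicity is assessed by methylene blue staining of cells in the wells, with each compound run in a single well and hits rescreened in duplicate.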

Structure (SMILES)	Activity
O=C(NCCSCc1ccc(Cl)cc1)c1ccc(Cl)cc1Cl	Non-toxic

test system: H4; experiment: Activation of alpha-secretase in human H4 cells expressing wild type betaAPP695 assessed as increase in sAPPalpha levels at 10 uM after 24 hrs by Western blotting; type: cell-based; settings: not given
Method in brief: (§2)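 H4βAPP695wt cells are switched to serum-free medium 24 h before treatment, then exposed to drug in DMSO or vehicle for 24 h. Conditioned medium gets protease inhibitors and is cleared, with its volume adjusted to lysate protein; sAPPα is probed with 6E10 and sAPPβ with a specific antibody (1:1000), detected by ECL. Lysates in RIPA (20 μg protein) go on 4-20% Bis-Tris gels. Bands are quantified by densitometry.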

Structure (SMILES)	Activity
O=C(NCCSCc1cccc(Cl)c1)c1c(Cl)cccc1Cl	Active

test system: H4; experiment: Activation of alpha-secretase in human H4 cells expressing wild type betaAPP695 assessed as increase in alpha-CTF levels at 10 uM after 24 hrs by Western blotting; type: cell-based; settings: not given; method in brief: as §2

Structure (SMILES)	Activity
O=C(NCCSCc1cccc(Cl)c1)c1c(Cl)cccc1Cl	Active

test system: H4; experiment: Activation of alpha-secretase in human H4 cells expressing wild type betaAPP695 assessed as increase in sAPPbeta levels at 10 uM after 24 hrs by Western blotting; type: cell-based; settings: not given; method in brief: as §2

Structure (SMILES)	Activity
O=C(NCCSCc1cccc(Cl)c1)c1c(Cl)cccc1Cl	inactive

test system: H4; experiment: Increase in alpha-secretase activity in human H4 cells expressing wild type betaAPP695 at 10 uM after 24 hrs by fluorescence method; type: cell-based; settings: not given
Method in brief: (§3)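 H4βAPP695wt cells are treated with drug or vehicle for 24 h, washed in cold PBS and lysed on ice for 10 min. 50 μg lysate protein plus reaction buffer and fluorogenic peptide substrate are incubated 2 h at 37 °C in the dark. Fluorescence is read at ex 355/em 510 nm after subtracting the no-lysate blank, N = 6.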

Structure (SMILES)	Activity [%]
O=C(NCCSCc1cccc(Cl)c1)c1c(Cl)cccc1Cl	20

test system: H4; experiment: Increase in alpha-secretase activity in human H4 cell lysate expressing wild type betaAPP695 at 10 uM after 24 hrs by fluorescence method; type: cell-based; settings: not given; method in brief: as §3

Structure (SMILES)	Activity
O=C(NCCSCc1cccc(Cl)c1)c1c(Cl)cccc1Cl	inactive

test system: H4; experiment: Induction of alpha-secretase-mediated reduction in amyloid beta secretion in human H4 cells expressing wild type betaAPP695 by […] in presence of PKC-inhibitor bisindolyl-maleimide; type: cell-based; settings: not given
Method in brief: (§4)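 H4βAPP695wt cells in serum-free medium receive a PKC inhibitor 30 min before a 24 h drug challenge. Secreted Aβ is measured by ELISA and compared with the respective control for each inhibitor, N = 4.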

Structure (SMILES)	Activity
O=C(NCCSCc1cccc(Cl)c1)c1c(Cl)cccc1Cl	Active

test system: H4; experiment: Induction of alpha-secretase-mediated reduction in amyloid beta secretion in human H4 cells expressing wild type betaAPP695 by […] in presence of PKC-inhibitor calphostin C; type: cell-based; settings: not given; method in brief: as §4

Structure (SMILES)	Activity
O=C(NCCSCc1cccc(Cl)c1)c1c(Cl)cccc1Cl	Active

test system: H4; experiment: Induction of alpha-secretase-mediated reduction in amyloid beta secretion in human H4 cells expressing wild type betaAPP695 […] in presence of PKC-inhibitor rottlerin; type: cell-based; settings: not given; method in brief: as §4

Structure (SMILES)	Activity
O=C(NCCSCc1cccc(Cl)c1)c1c(Cl)cccc1Cl	Active

test system: H4; experiment: Activation of alpha-secretase in human H4 cells expressing wild type betaAPP695 assessed as increase in ratio of active-ADAM9 to pro-ADAM9 level at 10 uM after 24 hrs by Western blotting; type: cell-based; settings: not given
Method in brief: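 H4βAPP695wt cells are held in serum-free medium for 24 h, then given increasing drug concentrations for 24 h. RIPA lysates (20 μg protein) are immunoblotted with antibodies for ADAM9, ADAM10 and ADAM17, and pro and active forms are quantified by densitometry as an active/pro ratio, N = 3 per group.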

Structure (SMILES)	Activity [%]
O=C(NCCSCc1cccc(Cl)c1)c1c(Cl)cccc1Cl	31

test system: H4; experiment: Induction of alpha-secretase-mediated reduction in amyloid beta secretion in human H4 cells expressing wild type betaAPP695 at 10 uM after 24 hrs […] relative to control; type: cell-based; design: scale not given: the % may be the effect or the level left; settings: not given; method in brief: as §1

Structure (SMILES)	Activity [%]
O=C(NCCSCc1ccc(Cl)cc1)c1ccc(Cl)cc1Cl	5.3
COc1cc(Cl)cc(CSCCNC(=O)c2c(Cl)cccc2Cl)c1	67.7
COc1cccc(CSCCNC(=O)c2c(Cl)cccc2Cl)c1OC	57.8
O=C(NCCSCc1cccc(I)c1)c1c(Cl)cccc1Cl	84.4
COc1cccc(CSCCNC(=O)c2c(Cl)cccc2Cl)c1	60.6
Cc1cccc(CSCCNC(=O)c2c(Cl)cccc2Cl)c1	70.5
O=C(NCCSCc1cccc(Cl)c1)c1c(Cl)cccc1Cl	75.3
O=C(NCCSCc1ccccc1Cl)c1c(Cl)cccc1Cl	75.6
O=C(NCCSCc1cccc(O)c1)c1c(Cl)cccc1Cl	56.4
O=C(NCCSCc1ccccc1)c1c(Cl)cccc1Cl	51.6

test system: H4; experiment: Induction of alpha-secretase-mediated reduction in amyloid beta secretion in human H4 cells expressing wild type betaAPP695 at 30 uM after 24 hrs […] relative to control; type: cell-based; design: scale not given: the % may be the effect or the level left; settings: not given; method in brief: as §1

Structure (SMILES)	Activity [%]
COc1cc(Cl)cc(CSCCNC(=O)c2c(Cl)cccc2Cl)c1	81
COc1cccc(CSCCNC(=O)c2c(Cl)cccc2Cl)c1OC	72.8
O=C(NCCSCc1cccc(I)c1)c1c(Cl)cccc1Cl	88.3
COc1cccc(CSCCNC(=O)c2c(Cl)cccc2Cl)c1	73.9
Cc1cccc(CSCCNC(=O)c2c(Cl)cccc2Cl)c1	85.8
O=C(NCCSCc1ccccc1Cl)c1c(Cl)cccc1Cl	80
O=C(NCCSCc1cccc(O)c1)c1c(Cl)cccc1Cl	67.7
O=C(NCCSCc1ccccc1)c1c(Cl)cccc1Cl	58.6

test system: H4; experiment: Cytotoxicity against human H4 cells expressing wild type betaAPP695 assessed as decrease in cell protein at 10 uM after 24 hrs; type: cell-based; design: scale not given: the % may be the effect or the level left; settings: h4, 24 h; method in brief: as §1

Structure (SMILES)	Activity [%]
COc1cc(Cl)cc(CSCCNC(=O)c2c(Cl)cccc2Cl)c1	0.9
COc1cccc(CSCCNC(=O)c2c(Cl)cccc2Cl)c1OC	-0.1
O=C(NCCSCc1cccc(I)c1)c1c(Cl)cccc1Cl	9.2
COc1cccc(CSCCNC(=O)c2c(Cl)cccc2Cl)c1	8.4
Cc1cccc(CSCCNC(=O)c2c(Cl)cccc2Cl)c1	11.7
O=C(NCCSCc1ccccc1Cl)c1c(Cl)cccc1Cl	-0.5
O=C(NCCSCc1cccc(O)c1)c1c(Cl)cccc1Cl	6.3
O=C(NCCSCc1ccccc1)c1c(Cl)cccc1Cl	-1.1

test system: H4; experiment: Cytotoxicity against human H4 cells expressing wild type betaAPP695 assessed as decrease in cell protein at 30 uM after 24 hrs; type: cell-based; design: scale not given: the % may be the effect or the level left; settings: h4, 24 h; method in brief: as §1

Structure (SMILES)	Activity [%]
COc1cc(Cl)cc(CSCCNC(=O)c2c(Cl)cccc2Cl)c1	0.4
COc1cccc(CSCCNC(=O)c2c(Cl)cccc2Cl)c1OC	8.7
O=C(NCCSCc1cccc(I)c1)c1c(Cl)cccc1Cl	19
COc1cccc(CSCCNC(=O)c2c(Cl)cccc2Cl)c1	13.2
Cc1cccc(CSCCNC(=O)c2c(Cl)cccc2Cl)c1	16.6
O=C(NCCSCc1ccccc1Cl)c1c(Cl)cccc1Cl	-11
O=C(NCCSCc1cccc(O)c1)c1c(Cl)cccc1Cl	6.6
O=C(NCCSCc1ccccc1)c1c(Cl)cccc1Cl	-0.7

test system: H4; experiment: Induction of alpha-secretase-mediated reduction in amyloid beta secretion in human H4 cells expressing wild type betaAPP695 treated with media containing human THLE3 cells incubated with 10 uM compound for 24 hrs […]; type: cell-based; design: scale not given: the % may be the effect or the level left; settings: in the assay text read “20 uM” for “10 uM”

Structure (SMILES)	Activity [%]
COc1cc(Cl)cc(CSCCNC(=O)c2c(Cl)cccc2Cl)c1	33.5
COc1cccc(CSCCNC(=O)c2c(Cl)cccc2Cl)c1OC	1.9
O=C(NCCSCc1cccc(I)c1)c1c(Cl)cccc1Cl	40
COc1cccc(CSCCNC(=O)c2c(Cl)cccc2Cl)c1	22.2
Cc1cccc(CSCCNC(=O)c2c(Cl)cccc2Cl)c1	38.3
O=C(NCCSCc1cccc(Cl)c1)c1c(Cl)cccc1Cl	34.6
O=C(NCCSCc1ccccc1Cl)c1c(Cl)cccc1Cl	48.8
O=C(NCCSCc1cccc(O)c1)c1c(Cl)cccc1Cl	23.1
O=C(NCCSCc1ccccc1)c1c(Cl)cccc1Cl	27

test system: H4; experiment: Induction of alpha-secretase-mediated reduction in amyloid beta secretion in human H4 cells expressing wild type betaAPP695 assessed as remaining drug activity treated with media containing human THLE3 cells incubated with 10 uM compound for 24 hrs measured 24 hrs after media treatment […]; type: cell-based; settings: not given

Structure (SMILES)	Activity [%]
COc1cc(Cl)cc(CSCCNC(=O)c2c(Cl)cccc2Cl)c1	49
COc1cccc(CSCCNC(=O)c2c(Cl)cccc2Cl)c1OC	3
O=C(NCCSCc1cccc(I)c1)c1c(Cl)cccc1Cl	47
COc1cccc(CSCCNC(=O)c2c(Cl)cccc2Cl)c1	37
Cc1cccc(CSCCNC(=O)c2c(Cl)cccc2Cl)c1	54
O=C(NCCSCc1cccc(Cl)c1)c1c(Cl)cccc1Cl	50
O=C(NCCSCc1ccccc1Cl)c1c(Cl)cccc1Cl	65
O=C(NCCSCc1cccc(O)c1)c1c(Cl)cccc1Cl	41
O=C(NCCSCc1ccccc1)c1c(Cl)cccc1Cl	52

test system: H4; experiment: Induction of alpha-secretase-mediated reduction in amyloid beta secretion in human H4 cells expressing wild type betaAPP695 placed in lower chamber treated with […] compound placed in upper chamber containing human Caco-2 cells for 4 hrs measured 24 hrs after media treatment […]; type: cell-based; design: scale not given: the % may be the effect or the level left; settings: not given
Method in brief: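 Caco-2 cells are seeded at 70000 per Transwell insert and grown 21 days to TEER >160 Ω/cm2. Drug at 40 μM with 20 μg/mL lucifer yellow goes in the apical chamber in serum-free medium. After 4 h, basal medium is checked for lucifer yellow and applied to H4βAPP695wt cells for 24 h. Secreted Aβ by ELISA is compared with direct 10 μM drug as % activity passing.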

Structure (SMILES)	Activity [%]
COc1cc(Cl)cc(CSCCNC(=O)c2c(Cl)cccc2Cl)c1	2.7
COc1cccc(CSCCNC(=O)c2c(Cl)cccc2Cl)c1OC	26.5
O=C(NCCSCc1cccc(I)c1)c1c(Cl)cccc1Cl	1.1
COc1cccc(CSCCNC(=O)c2c(Cl)cccc2Cl)c1	17.9
Cc1cccc(CSCCNC(=O)c2c(Cl)cccc2Cl)c1	49.9
O=C(NCCSCc1cccc(Cl)c1)c1c(Cl)cccc1Cl	26.7
O=C(NCCSCc1ccccc1Cl)c1c(Cl)cccc1Cl	31.6
O=C(NCCSCc1ccccc1)c1c(Cl)cccc1Cl	31

test system: Mus musculus; experiment: Reduction in amyloid beta levels in transgenic C57BL/6 mouse brain at 100 mg/kg, iv after 6 hrs; type: functional; design: scale not given: the % may be the effect or the level left; settings: not given
Method in brief: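 Two-month-old female APPswe/PSEN1dE9 C57BL/6 mice (20-25 g) under ketamine/xylazine receive retro-orbital iv injection of 2.5 mg in 150 μL (∼100-125 mg/kg) or vehicle. After 6 h, one hemisphere without cerebellum is homogenized in 5 M guanidine HCl/50 mM Tris pH 8.3. Total Aβ is measured by ELISA and normalized to brain protein by BCA.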

Structure (SMILES)	Activity [%]
Cc1cccc(CSCCNC(=O)c2c(Cl)cccc2Cl)c1	39.6
